Experimental data taken from ChEMBL document CHEMBL2384907, “Identification of substituted pyrimido[5,4-b]indoles as selective Toll-like receptor 4 ligands” (J Med Chem, 2013).
Active and inactive are the calls of the source. The calls are words filed in the database; no cut-off is given here.

Key:
[1] = molecular target: T1, Toll-like receptor 4 (Mus musculus) (UniProt Q9QUK6); assay: Activation of mouse TLR4 transfected in HEK293 cells after 18 hrs by SEAP assay relative to N-cyclohexyl-2-(4-oxo-3-phenyl-4,5-dihydro-3H-pyrimido[5,4-b]indol-2-ylthio)acetamide; format: cell-based
T1 sequence (whole entry): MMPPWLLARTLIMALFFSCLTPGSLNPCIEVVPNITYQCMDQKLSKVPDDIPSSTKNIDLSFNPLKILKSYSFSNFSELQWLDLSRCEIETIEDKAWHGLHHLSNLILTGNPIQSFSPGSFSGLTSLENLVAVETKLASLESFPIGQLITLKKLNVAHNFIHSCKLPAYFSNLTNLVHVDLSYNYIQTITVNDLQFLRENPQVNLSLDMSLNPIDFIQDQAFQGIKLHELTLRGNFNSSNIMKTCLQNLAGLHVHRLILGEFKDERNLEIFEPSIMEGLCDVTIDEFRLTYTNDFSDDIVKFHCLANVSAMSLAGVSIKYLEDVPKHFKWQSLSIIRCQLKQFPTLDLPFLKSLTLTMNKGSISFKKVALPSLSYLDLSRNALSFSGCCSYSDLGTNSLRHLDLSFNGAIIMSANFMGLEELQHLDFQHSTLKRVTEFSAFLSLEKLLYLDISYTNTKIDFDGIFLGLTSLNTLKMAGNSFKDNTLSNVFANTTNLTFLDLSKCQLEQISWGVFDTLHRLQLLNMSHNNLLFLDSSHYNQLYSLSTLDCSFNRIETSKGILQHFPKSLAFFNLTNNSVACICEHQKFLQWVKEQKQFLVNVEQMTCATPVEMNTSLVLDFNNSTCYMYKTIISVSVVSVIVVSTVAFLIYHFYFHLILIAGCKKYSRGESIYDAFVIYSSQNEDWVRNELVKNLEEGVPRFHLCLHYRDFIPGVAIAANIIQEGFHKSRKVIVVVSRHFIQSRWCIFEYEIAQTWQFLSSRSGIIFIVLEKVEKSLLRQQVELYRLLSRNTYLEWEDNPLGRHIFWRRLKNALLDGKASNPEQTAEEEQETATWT
Outline: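 Mouse TLR4 HEK-Blue cells (2.5 × 10^4/well) given titrated doses 312 nM–10 μM for 18 h, 0.5% DMSO vehicle; SEAP at 630 nm. Percent-activity curves, AUC by trapezoid method, normalized to reference hit set at 100. LPS 10 ng/mL control.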

[2] = molecular target: T1, Toll-like receptor 4 (Mus musculus); assay: Activation of TLR4-mediated type 1 IFN release in C57BL/6 mouse BMDC cells assessed as IP10 level after overnight incubation by ELISA; format: cell-based
Outline: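 Wild-type BMDC incubated overnight with graded concentrations, 0.5% DMSO vehicle; IP-10 in supernatants by ELISA as surrogate of type I IFN. Mean ± SEM of triplicates; two independent experiments.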

[3] = molecular target: T1, Toll-like receptor 4 (Mus musculus); assay: Activation of mouse TLR4 transfected in HEK293 cells assessed as NFkappaB activation after 20 to 24 hrs by SEAP assay; format: cell-based
Outline: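 Human or mouse TLR4 HEK-Blue cells (2.5 × 10^4/well) incubated with graded concentrations for 20–24 h; NFκB-driven SEAP in culture supernatant measured colorimetrically.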

[4] = molecular target: T2, Toll-like receptor 7 (Homo sapiens) (UniProt Q9NYK1); assay: Activation of human TLR7 transfected in HEK293 cells at 10 uM after 20 to 24 hrs by SEAP assay; format: cell-based
T2 sequence (whole entry): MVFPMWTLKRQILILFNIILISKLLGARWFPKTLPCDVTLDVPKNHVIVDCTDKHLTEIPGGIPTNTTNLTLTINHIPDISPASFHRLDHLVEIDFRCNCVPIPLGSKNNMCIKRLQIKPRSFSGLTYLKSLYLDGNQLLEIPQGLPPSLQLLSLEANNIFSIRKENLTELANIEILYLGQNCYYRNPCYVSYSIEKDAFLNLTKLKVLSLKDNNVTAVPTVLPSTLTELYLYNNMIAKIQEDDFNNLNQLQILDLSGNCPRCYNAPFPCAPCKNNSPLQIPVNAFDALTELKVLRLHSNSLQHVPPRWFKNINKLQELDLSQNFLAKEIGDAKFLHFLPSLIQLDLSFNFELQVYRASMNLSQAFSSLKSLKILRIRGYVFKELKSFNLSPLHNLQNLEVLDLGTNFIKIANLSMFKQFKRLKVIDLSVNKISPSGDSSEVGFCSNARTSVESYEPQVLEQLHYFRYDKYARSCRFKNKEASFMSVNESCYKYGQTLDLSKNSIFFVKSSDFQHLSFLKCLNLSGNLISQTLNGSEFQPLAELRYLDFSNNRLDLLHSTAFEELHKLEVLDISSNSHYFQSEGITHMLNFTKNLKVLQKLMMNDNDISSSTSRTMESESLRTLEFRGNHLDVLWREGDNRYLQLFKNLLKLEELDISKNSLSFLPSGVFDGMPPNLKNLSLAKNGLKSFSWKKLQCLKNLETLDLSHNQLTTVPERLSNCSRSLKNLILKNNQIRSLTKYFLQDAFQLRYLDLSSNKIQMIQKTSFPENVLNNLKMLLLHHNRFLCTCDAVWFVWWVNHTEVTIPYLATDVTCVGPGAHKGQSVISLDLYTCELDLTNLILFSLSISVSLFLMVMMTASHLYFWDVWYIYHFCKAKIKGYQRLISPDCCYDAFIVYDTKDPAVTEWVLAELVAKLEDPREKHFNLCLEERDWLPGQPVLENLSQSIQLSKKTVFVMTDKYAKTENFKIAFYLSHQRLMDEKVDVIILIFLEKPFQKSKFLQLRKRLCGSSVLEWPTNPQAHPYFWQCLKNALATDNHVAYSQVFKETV

[5] = molecular target: Toll-like receptor 4/MD-2/CD14 (Mus musculus) (UniProt Q9QUK6+Q9JHF9+P10810); assay: Activation of mouse TLR4/MD-2/CD14 complex in HEK293 cells assessed as NFkappaB activation by SEAP assay in presence of LPS-RS

Structure (SMILES): O=C(CSc1nc2c([nH]c3ccccc32)c(=O)n1-c1ccccc1)NC1CCCCC1
- Activity [1]: 100%
- Activity [2]: Dose-dependent effect
- Activity [3]: Dose-dependent effect
- Activity [4]: inactive
- Activity [5]: Dose-dependent effect
